Legend:
P2Y purinoceptor 12 = P2Y purinoceptor 12 (Homo sapiens, UniProt Q9H244); assay: Displacement of [33P]2MeS-ADP from P2Y12 receptor (unknown origin) transfected in CHO cells after 30 mins by scintillation counting analysis; format: cell-based
Procedure, shortened: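 P2Y12-expressing CHO cells (35 × 10³/sample) in PBS with 1 mM EDTA and 0.2% BSA are exposed to compound for 30 min. [³³P]2-MeS-ADP (0.16 nM) is then added for 15 min at 20 °C, in triplicate. Filtration separates free from bound ligand, followed by scintillation counting. Nonspecific binding uses 1 mM unlabeled ADP. IC50 comes from a four-parameter logistic fit with asymptotes fixed at 0 and 100. n = 2.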

[1] = Metabolic stability in rat liver microsomes assessed as compound metabolism after 20 mins incubation in presence of 1 mM NADPH; format: ADME; settings: liver microsomes, read-out: Drug metabolism
Procedure, shortened: (§1)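 Hepatic microsomal fractions are incubated with compound for 20 min with 1 mM NADPH. Result is reported as % metabolized, i.e. 100 minus % unchanged compound.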

[2] = Metabolic stability in human liver microsomes assessed as compound metabolism after 20 mins incubation in presence of 1 mM NADPH; format: ADME; settings: liver microsomes, read-out: Drug metabolism; procedure, shortened: as §1

Sequence of P2Y purinoceptor 12 (Q9H244 whole entry): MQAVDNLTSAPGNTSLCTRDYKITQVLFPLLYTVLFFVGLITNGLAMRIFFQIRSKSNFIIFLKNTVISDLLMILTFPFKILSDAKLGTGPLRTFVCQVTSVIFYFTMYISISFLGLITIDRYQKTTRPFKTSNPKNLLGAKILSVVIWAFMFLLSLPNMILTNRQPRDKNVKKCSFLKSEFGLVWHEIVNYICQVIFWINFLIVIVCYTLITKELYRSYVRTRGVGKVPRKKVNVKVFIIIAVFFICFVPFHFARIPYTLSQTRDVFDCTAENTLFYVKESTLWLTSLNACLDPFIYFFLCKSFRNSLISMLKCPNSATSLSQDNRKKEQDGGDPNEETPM

Compound: CCCC(=O)c1cnn(-c2ccc(NC(=O)c3cn(CC(=O)N4CC5CN(C)CC5C4)c4ccc(C)cc34)cc2)c1C (stereo not drawn)
- IC50 (P2Y purinoceptor 12): 33 nM

Compound: CCCC(=O)c1cnn(-c2ccc(NC(=O)c3cn(CC(=O)N4CC5CCNC5C4)c4ccc(C)cc34)cc2)c1C (stereo not drawn)
- IC50 (P2Y purinoceptor 12): 117 nM

Compound: CCCC(=O)c1cnn(-c2ccc(NC(=O)c3cn(CC(=O)N4CCCC(N)C4)c4ccc(C)cc34)cc2)c1C (stereo not drawn)
- IC50 (P2Y purinoceptor 12): 46 nM

Compound: CCCC(=O)c1cnn(-c2ccc(NC(=O)c3cn(CC(=O)N4CCNCC4)c4ccc(C)cc34)cc2)c1C
- IC50 (P2Y purinoceptor 12): 26 nM

Compound: CCCC(=O)c1cnn(-c2ccc(NC(=O)c3cn(CC(=O)N(C)CCNC)c4ccc(C)cc34)cc2)c1C
- IC50 (P2Y purinoceptor 12): 94 nM

Compound: CCCC(=O)c1cnn(-c2ccc(NC(=O)c3cn(CCCC(=O)O)c4ccc(C)cc34)cc2)c1C
- IC50 (P2Y purinoceptor 12): 24 nM

Compound: CCCC(=O)c1cnn(-c2ccc(NC(=O)c3cn(CC(=O)N4CCN(C)CC4)c4ccc(F)cc34)cc2)c1C
- IC50 (P2Y purinoceptor 12): 142 nM

Compound: CCCC(=O)c1cnn(-c2ccc(NC(=O)c3cn(CC(=O)NCCn4ccnc4)c4ccc(C)cc34)cc2)c1C
- IC50 (P2Y purinoceptor 12): 61 nM

Compound: CCCC(=O)c1cnn(-c2ccc(NC(=O)c3cn(CC(=O)NC(C)CN(C)C)c4ccc(C)cc34)cc2)c1C (stereo not drawn)
- IC50 (P2Y purinoceptor 12): 88 nM

Compound: CCCC(=O)c1cnn(-c2ccc(NC(=O)c3cn(CC(=O)N4CC(C)N(C)C(C)C4)c4ccc(C)cc34)cc2)c1C (stereo not drawn)
- IC50 (P2Y purinoceptor 12): 28 nM

Compound: CCCC(=O)c1cnn(-c2ccc(NC(=O)c3cn(CC(=O)N4CCCC(N(C)C)C4)c4ccc(C)cc34)cc2)c1C (stereo not drawn)
- IC50 (P2Y purinoceptor 12): 73 nM

Compound: CCCC(=O)c1cnn(-c2ccc(NC(=O)c3cn(CC(=O)OC)c4ccc(C)cc34)cc2)c1C
- IC50 (P2Y purinoceptor 12): 93 nM

Compound: CCOC(=O)c1c(C)nn(-c2ccc(NC(=O)Nc3ccc(Cl)cc3)cc2)c1C
- IC50 (P2Y purinoceptor 12): 1260 nM

Compound: CCCC(=O)c1cnn(-c2ccc(NC(=O)c3cn(CC(=O)NCCN4CCCC4)c4ccc(C)cc34)cc2)c1C
- IC50 (P2Y purinoceptor 12): 194 nM

Compound: CCCC(=O)c1cnn(-c2ccc(NC(=O)c3cn(CC(=O)N4CCC(NC)CC4)c4ccc(C)cc34)cc2)c1C
- IC50 (P2Y purinoceptor 12): 115 nM

Compound: CCCC(=O)c1cnn(-c2ccc(NC(=O)c3cn(CC(=O)N4CC5CNCC5C4)c4ccc(C)cc34)cc2)c1C (stereo not drawn)
- IC50 (P2Y purinoceptor 12): 106 nM

Compound: CCCC(=O)c1cnn(-c2ccc(NC(=O)c3cn(CC(=O)N4CCCCC4CN)c4ccc(C)cc34)cc2)c1C (stereo not drawn)
- IC50 (P2Y purinoceptor 12): 111 nM

Compound: CCCC(=O)c1cnn(-c2ccc(NC(=O)c3cn(CC(=O)N(C)CC4CCCN(C)C4)c4ccc(C)cc34)cc2)c1C (stereo not drawn)
- IC50 (P2Y purinoceptor 12): 84 nM

Compound: CCCC(=O)c1cnn(-c2ccc3c(c2)OCCN3C(=O)c2cn(CC(=O)N3CCN(C)CC3)c3ccc(Cl)cc23)c1C
- IC50 (P2Y purinoceptor 12): 559 nM

Compound: CCCC(=O)c1cnn(-c2ccc(OC(=O)c3cn(CC(=O)N4CCN(C)CC4)c4ccc(Cl)cc34)cc2)c1C
- IC50 (P2Y purinoceptor 12): 480 nM

Compound: CCC(=O)c1cnn(-c2ccc(NC(=O)c3cn(CC(=O)N4CCN(C)CC4)c4ccc(Cl)cc34)cc2)c1C
- metabolised at 20 min [1]: 25%
- metabolised at 20 min [2]: 32%
- IC50 (P2Y purinoceptor 12): 336 nM

Compound: CCCC(=O)c1cnn(-c2ccc(NC(=O)c3cn(CCC(=O)O)c4ccc(C)cc34)cc2)c1C
- IC50 (P2Y purinoceptor 12): 7 nM

Compound: CCCC(=O)c1cnn(-c2ccc(NC(=O)c3cn(CC(=O)N4CCN(C)CC4)c4cc(Cl)c(Cl)cc34)cc2)c1C
- IC50 (P2Y purinoceptor 12): 99 nM

Compound: CCCC(=O)c1cnn(-c2ccc(NC(=O)n3cc(CCCC(=O)O)c4ccc(C)cc43)cc2)c1C
- IC50 (P2Y purinoceptor 12): 47 nM

Compound: CCCC(=O)c1cnn(-c2ccc(NC(=O)c3cn(CC(=O)NC4CCCN(C)C4)c4ccc(C)cc34)cc2)c1C (stereo not drawn)
- IC50 (P2Y purinoceptor 12): 71 nM

Compound: CCCCN1CCN(C(=O)Cn2cc(C(=O)Nc3ccc(-n4ncc(C(=O)CCC)c4C)cc3)c3cc(C)ccc32)CC1
- IC50 (P2Y purinoceptor 12): 121 nM

Compound: CCCC(=O)c1cnn(-c2ccc(NC(=O)c3cn(CC(=O)O)c4cc(C)c(C)cc34)cc2)c1C
- metabolised at 20 min [1]: 2%
- metabolised at 20 min [2]: 4%
- IC50 (P2Y purinoceptor 12): 5.1 nM

Compound: CCCC(=O)c1cnn(-c2ccc(NC(=O)c3cn(CC(=O)N4CCC(N(C)C)C4)c4ccc(C)cc34)cc2)c1C (stereo not drawn)
- IC50 (P2Y purinoceptor 12): 87 nM

Compound: CCCC(=O)c1cnn(-c2ccc(NC(=O)c3cn(CC(=O)N4CCN(CC)CC4)c4ccc(C)cc34)cc2)c1C
- IC50 (P2Y purinoceptor 12): 66 nM

Compound: CCCC(=O)c1cnn(-c2ccc(NC(=O)c3cn(CC(=O)N4C[C@@H]5C[C@H]4CN5)c4ccc(C)cc34)cc2)c1C
- IC50 (P2Y purinoceptor 12): 86 nM

Compound: CCCC(=O)c1cnn(-c2ccc(NC(=O)c3cn(CC(=O)O)c4ccc(C)c(C)c34)cc2)c1C
- IC50 (P2Y purinoceptor 12): 272 nM

Compound: CCCC(=O)c1cnn(-c2ccc(NC(=O)c3cn(CC(=O)N4CC5CCN(C)C5C4)c4ccc(C)cc34)cc2)c1C (stereo not drawn)
- IC50 (P2Y purinoceptor 12): 89 nM

Compound: CCCC(=O)c1cnn(-c2ccc(NC(=O)c3cn(CC(=O)N(C)C4CCN(C)C4)c4ccc(C)cc34)cc2)c1C (stereo not drawn)
- IC50 (P2Y purinoceptor 12): 47 nM

Compound: CCCC(=O)c1cnn(-c2ccc(NC(=O)c3cn(CC(=O)N4CCC(N)CC4)c4ccc(C)cc34)cc2)c1C
- IC50 (P2Y purinoceptor 12): 71 nM

Compound: CCCC(=O)c1cnn(-c2ccc(NC(=O)c3cn(CC(=O)N4CC(C)NC(C)C4)c4ccc(C)cc34)cc2)c1C (stereo not drawn)
- IC50 (P2Y purinoceptor 12): 102 nM

Compound: CCCC(=O)c1cnn(-c2ccc(NC(=O)c3cn(CC(=O)N4CCN(C)CC4)c4cc(Cl)c(C)cc34)cc2)c1C
- IC50 (P2Y purinoceptor 12): 138 nM

Compound: CCCC(=O)c1cnn(-c2ccc(NC(=O)c3cn(CC(=O)N4CCN(C)CC4)c4ccc(Cl)cc34)c(C(=O)O)c2)c1C
- IC50 (P2Y purinoceptor 12): 75 nM

Compound: CCCC(=O)c1cnn(-c2ccc(NC(=O)c3cn(CC(=O)N4CCN(C5CC5)CC4)c4ccc(C)cc34)cc2)c1C
- IC50 (P2Y purinoceptor 12): 44 nM

Compound: CCCC(=O)c1cnn(-c2ccc(NC(=O)Nc3cc(C)ccc3OCCCC(=O)O)cc2)c1C
- IC50 (P2Y purinoceptor 12): 17 nM

Compound: CCCC(=O)c1cnn(-c2ccc(NC(=O)c3cn(CC(=O)NC4CCN(C)CC4)c4ccc(C)cc34)cc2)c1C
- IC50 (P2Y purinoceptor 12): 139 nM

Compound: CCCC(=O)c1cnn(-c2ccc(NC(=O)c3cn(CC(=O)N4CCN(C)CC4)c4ccc(Cl)cc34)c(C(N)=O)c2)c1C
- IC50 (P2Y purinoceptor 12): 266 nM

Compound: CCCC(=O)c1cnn(-c2ccc(NC(=O)c3cn(CC(=O)N4CCNC(C)C4)c4ccc(C)cc34)cc2)c1C (stereo not drawn)
- IC50 (P2Y purinoceptor 12): 46 nM

Compound: CCCC(=O)c1cnn(-c2ccc(NC(=O)c3cn(CC(=O)NCCN(C)C)c4ccc(C)cc34)cc2)c1C
- IC50 (P2Y purinoceptor 12): 92 nM

Compound: CC(=O)c1cnn(-c2ccc(NC(=O)c3cn(CC(=O)N4CCN(C)CC4)c4ccc(Cl)cc34)cc2)c1C
- metabolised at 20 min [1]: 47%
- metabolised at 20 min [2]: 40%
- IC50 (P2Y purinoceptor 12): 143 nM

Compound: CCCC(=O)c1cnn(-c2ccc(NC(=O)c3cn(CC(=O)N4CCC(NC)C4)c4ccc(C)cc34)cc2)c1C (stereo not drawn)
- IC50 (P2Y purinoceptor 12): 94 nM

Compound: CCCC(=O)c1cnn(-c2ccc(NC(=O)c3cn(CC(=O)N4C[C@@H]5C[C@@H](O)CN5C[C@@H]4C)c4ccc(C)cc34)cc2)c1C
- metabolised at 20 min [1]: 25%
- metabolised at 20 min [2]: 61%
- IC50 (P2Y purinoceptor 12): 15 nM

Compound: CCOC(=O)c1c(C)nn(-c2ccc(C(=O)NCc3ccccc3OC)cc2)c1C
- IC50 (P2Y purinoceptor 12): 1540 nM

Compound: CCCC(=O)c1cnn(-c2ccc(NC(=O)c3c(C)n(CC(=O)O)c4ccc(C)cc34)cc2)c1C
- IC50 (P2Y purinoceptor 12): 84 nM

Compound: CCCC(=O)c1cnn(-c2ccc(NC(=O)c3cn(CC(=O)N(C)CCN4CCCC4)c4ccc(C)cc34)cc2)c1C
- IC50 (P2Y purinoceptor 12): 124 nM

Compound: CCOC(=O)c1c(C)nn(-c2ccc(NC(=O)Nc3ccccc3OCCCC(=O)O)cc2)c1C
- IC50 (P2Y purinoceptor 12): 80 nM

Compound: CCCC(=O)c1cnn(-c2cnc(NC(=O)c3cn(CC(=O)N4CCN(C)CC4)c4ccc(Cl)cc34)cn2)c1C
- IC50 (P2Y purinoceptor 12): 275 nM

Compound: CCCC(=O)c1cnn(-c2ccc(NC(=O)c3cn(CC(=O)N4CCN(C)CC4)c4cc(Br)c(C)cc34)cc2)c1C
- IC50 (P2Y purinoceptor 12): 118 nM

Compound: CCCC(=O)c1cnn(-c2ccc(NC(=O)c3cn(CC(=O)N4CCCN(C)CC4)c4ccc(C)cc34)cc2)c1C
- IC50 (P2Y purinoceptor 12): 95 nM

Compound: CCCC(=O)c1cnn(-c2ccc(NC(=O)c3cn(CC(=O)N4CCN(C)CC4)c4ccc(OC)cc34)cc2)c1C
- metabolised at 20 min [1]: 63%
- metabolised at 20 min [2]: 68%
- IC50 (P2Y purinoceptor 12): 22 nM

Compound: CCCC(=O)c1cnn(-c2ccc(NC(=O)c3cn(CC(=O)N4CCN5CCCC5C4)c4ccc(C)cc34)cc2)c1C (stereo not drawn)
- IC50 (P2Y purinoceptor 12): 76 nM

Compound: CCCC(=O)c1cnn(-c2ccc(N(C)C(=O)c3cn(CC(=O)O)c4ccc(C)cc34)cc2)c1C
- IC50 (P2Y purinoceptor 12): 304 nM

Compound: CCCC(=O)c1cnn(-c2ccc(NC(=O)c3cn(CC(=O)N[C@H]4CCNC4)c4ccc(C)cc34)cc2)c1C
- IC50 (P2Y purinoceptor 12): 61 nM

Compound: CCCC(=O)c1cnn(-c2ccc(NC(=O)c3cn(CC(=O)N4CCCCC4CN4CCCC4)c4ccc(C)cc34)cc2)c1C (stereo not drawn)
- IC50 (P2Y purinoceptor 12): 100 nM

Compound: CCCC(=O)c1cnn(-c2ccc(NC(=O)c3cn(CC(=O)N4C[C@@H]5C[C@H]4CN5C)c4ccc(C)cc34)cc2)c1C
- IC50 (P2Y purinoceptor 12): 70 nM

Compound: CCCC(=O)c1cnn(-c2ccc(NC(=O)c3cn(CC(=O)N4CCN(CC5CC5)CC4)c4ccc(C)cc34)cc2)c1C
- IC50 (P2Y purinoceptor 12): 29 nM

Compound: CCCC(=O)c1cnn(-c2ccc(NC(=O)c3cn(CC(=O)N4CCCC(NC)C4)c4ccc(C)cc34)cc2)c1C (stereo not drawn)
- IC50 (P2Y purinoceptor 12): 65 nM

Compound: CCCC(=O)c1cnn(-c2ccc(NC(=O)c3cn(CC(=O)N4CCN(CC(F)(F)F)CC4)c4ccc(C)cc34)cc2)c1C
- IC50 (P2Y purinoceptor 12): 66 nM

Compound: CCCC(=O)c1cnn(-c2ccc(NC(=O)c3cn(CC(=O)N4CCN(C)CC4)c4ccc(C#N)cc34)cc2)c1C
- IC50 (P2Y purinoceptor 12): 76 nM

From ChEMBL document CHEMBL3352233, “N-[6-(4-butanoyl-5-methyl-1H-pyrazol-1-yl)pyridazin-3-yl]-5-chloro-1-[2-(4-methylpiperazin-1-yl)-2-oxoethyl]-1H-indole-3-carboxamide (SAR216471), a novel intravenous and oral, reversible, and directly acting P2Y12 antagonist” (J Med Chem, 2014)
